Test results reported in ChEMBL document CHEMBL1153809, “7,7-Dimethylaporphine alkaloids from the stem of Guatteriopsis friesiana” (2009).
Values after ≈ are worked out from the molar mass of the structure shown.

What was measured:
Assay type in all cases: functional
[1] = system: Candida albicans; assay: Antimicrobial activity against Candida albicans ATCC 10231 after 48 hrs by TTC staining method
Method in brief: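 Yeast grown on Sabouraud dextrose agar. Cells suspended in 0.85% NaCl to McFarland 0.5 (checked at 580 nm), then diluted to 10^4 CFU/mL. Mueller-Hinton broth microdilution, in duplicate. Samples tested at 1.0-0.016 mg/mL; chloramphenicol and nystatin references at 0.25-0.002 mg/mL. Incubated 48 h at 36 °C, then 0.5% TTC added. MIC is the lowest concentration preventing visible growth by TTC stain.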

[2] = system: Escherichia coli; assay: Antimicrobial activity against Escherichia coli ATCC 11775 after 48 hrs by TTC staining method; conditions: ATCC 11775, 48 h
Method in brief: (§1)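 Bacteria grown overnight at 36 °C on nutrient agar. Cells suspended in 0.85% NaCl to McFarland 0.5 (checked at 580 nm), then diluted to 10^4 CFU/mL. Broth microdilution in Mueller-Hinton broth, in duplicate. Samples tested at 1.0-0.016 mg/mL; chloramphenicol and nystatin references at 0.25-0.002 mg/mL. Incubated 36 °C for 48 h, then 0.5% TTC added. MIC is the lowest concentration inhibiting visible growth by TTC staining.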

[3] = system: Micrococcus luteus; assay: Antimicrobial activity against Micrococcus luteus ATCC 4968 after 48 hrs by TTC staining method; conditions: ATCC 4968, 48 h; method in brief: as §1
[4] = system: Pseudomonas aeruginosa; assay: Antimicrobial activity against Pseudomonas aeruginosa ATCC 13388 after 48 hrs by TTC staining method; conditions: ATCC 13388, 48 h; method in brief: as §1
[5] = system: Prescottella equi; assay: Antimicrobial activity against Rhodococcus equi ATCC 6939 after 48 hrs by TTC staining method; conditions: Rhodococcus (subgen. Prescottella) equi, ATCC 6939, 48 h; method in brief: as §1
[6] = system: Salmonella enterica; assay: Antimicrobial activity against Salmonella choleraesuis ATCC 10708 after 48 hrs by TTC staining method; conditions: ATCC 10708, 48 h; method in brief: as §1
[7] = system: Staphylococcus aureus; assay: Antimicrobial activity against Staphylococcus aureus ATCC 6538 after 48 hrs by TTC staining method; conditions: ATCC 6538, 48 h; method in brief: as §1
[8] = system: Staphylococcus epidermidis; assay: Antimicrobial activity against Staphylococcus epidermidis ATCC 12228 after 48 hrs by TTC staining method; conditions: ATCC 12228, 48 h; method in brief: as §1
[9] = system: Bacillus subtilis; assay: Antimicrobial activity against Bacillus subtilis ATCC 5061 after 48 hrs by TTC staining method; conditions: ATCC 5061, 48 h; method in brief: as §1
[10] = system: Enterococcus faecium; assay: Antimicrobial activity against Enterococcus faecium CCT 5079 after 48 hrs by TTC staining method; conditions: CCT 5079, 48 h; method in brief: as §1
[11] = system: Enterococcus hirae; assay: Antimicrobial activity against Enterococcus hirae ATCC 10541 after 48 hrs by TTC staining method; conditions: ATCC 10541, 48 h; method in brief: as §1

Molecule | MIC [1] [mg/L] | MIC [2] [mg/L] | MIC [3] [mg/L] | MIC [4] [mg/L] | MIC [5] [mg/L] | MIC [6] [mg/L] | MIC [7] [mg/L] | MIC [8] [mg/L] | MIC [9] [mg/L] | MIC [10] [mg/L] | MIC [11] [mg/L] | MIC ([1]; ATCC 10231, 48 h) [mg/L]
NYSTATIN | 50 | – | – | – | – | – | – | – | – | – | – | –
O=C(N[C@H](CO)[C@H](O)c1ccc([N+](=O)[O-])cc1)C(Cl)Cl [CHLORAMPHENICOL] | – | 40 (≈ 124 µM) | 50 (≈ 155 µM) | 850 (≈ 2630 µM) | 40 (≈ 124 µM) | 60 (≈ 186 µM) | 20 (≈ 61.9 µM) | 40 (≈ 124 µM) | 20 (≈ 61.9 µM) | 70 (≈ 217 µM) | 120 (≈ 371 µM) | –
O=C1c2ccccc2-c2c3c(cc4ccnc1c24)OCO3 [LIRIODENINE] | – | > 1000 | 150 (≈ 545 µM) | > 1000 | 10 (≈ 36.3 µM) | > 1000 | > 1000 | – | 500 (≈ 1820 µM) | 150 (≈ 545 µM) | 600 (≈ 2180 µM) | > 1000
